Assay results: ChEMBL document CHEMBL3525900, “Pharmacokinetics, distribution, and metabolism of [14C]sunitinib in rats, monkeys, and humans” (Drug Metab Dispos, 2012)

Experiments:
Zone of skin = assay: Drug concentration in female Lister Hooded pigmented rat abdomen skin assessed as radioactivity per gram of tissue at 20 mg/kg administered as single dose via gastric gavage measured after 168 hrs by autoradiographic analysis; assay type: ADME, organism-based; set-up: dose 20 mg/kg, dosed compound name [14C]Sunitinib; settings: in vivo, po
In short: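 Pigmented Lister Hooded rats, 7-8 weeks old, received [14C]sunitinib L-malate by gavage at 20 mg/kg (15 mg freebase/kg, 100 µCi/kg). One rat per sex was killed by CO2 at each of 24, 72, 168 and 336 h. Carcasses were frozen in solid CO2/hexane and cut into 30 µm sagittal sections, then freeze-dried. Tissue radioactivity was quantified by whole-body autoradiography calibrated against standards by regression (LOQ 0.04–0.06 µg eq/g).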

Ovary = assay: Drug concentration in female albino rat ovary assessed as radioactivity per gram of tissue at 20 mg/kg administered as single dose via gastric gavage measured after 6 hrs by autoradiographic analysis; assay type: ADME, organism-based, Female gonad; set-up: dose 20 mg/kg, dosed compound name [14C]Sunitinib; settings: in vivo, po
In short: (§1)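 Sprague Dawley albino rats, ca 7-8 weeks old, dosed once by gastric gavage with [14C]sunitinib L-malate (15 mg freebase/kg, 100 µCi/kg). One male and one female killed by CO2 at 3, 6, 24, 72 and 168 h. Carcasses frozen in solid CO2/hexane, embedded and cut into 30 µm sagittal sections, then freeze-dried. Radioactivity quantified by whole-body autoradiography against standards by regression, background subtracted.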

Kidney [1] = assay: Drug concentration in male albino rat kidney assessed as radioactivity per gram of tissue at 20 mg/kg administered as single dose via gastric gavage measured after 6 hrs by autoradiographic analysis; assay type: ADME, organism-based; set-up: dose 20 mg/kg, dosed compound name [14C]Sunitinib; settings: in vivo, po
[2] = Drug concentration in female albino rat bone marrow assessed as radioactivity per gram of tissue at 20 mg/kg administered as single dose via gastric gavage measured after 3 hrs by autoradiographic analysis; assay type: ADME, organism-based; set-up: dose 20 mg/kg, dosed compound name [14C]Sunitinib; settings: in vivo, po
In short: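 Sprague Dawley (albino) and Lister Hooded (pigmented) rats, ca 7-8 weeks old, 179-310 g, acclimated 7 days. Single gavage dose of [14C]sunitinib L-malate (15 mg freebase/kg, 100 µCi/kg). One male and one female killed by CO2 per time point: albino at 3, 6, 24, 72, 168 h; pigmented at 24, 72, 168, 336 h. Carcasses frozen in solid CO2/hexane, 30 µm sagittal sections freeze-dried. Tissue radioactivity read by quantitative whole-body autoradiography against regression of standards, mean background subtracted.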

[3] = Drug concentration in female Lister Hooded pigmented rat brown fat assessed as radioactivity per gram of tissue at 20 mg/kg administered as single dose via gastric gavage measured after 24 hrs by autoradiographic analysis; assay type: ADME, organism-based, Brown adipose tissue; set-up: dose 20 mg/kg, dosed compound name [14C]Sunitinib; settings: in vivo, po
In short: (§2)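 Lister Hooded (pigmented) rats, ca 7-8 weeks old, acclimated 7 days, given [14C]sunitinib L-malate by gastric gavage at 20 mg/kg (15 mg freebase/kg, 100 µCi/kg). One male and one female killed by CO2 at 24, 72, 168 and 336 h. Carcasses frozen in solid CO2/hexane and embedded in frozen cellulose. 30 µm sagittal cryosections were freeze-dried. Tissue radioactivity measured by quantitative whole-body autoradiography against calibration standards, with background subtracted.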

[4] = Drug concentration in male albino rat preputial gland assessed as radioactivity per gram of tissue at 20 mg/kg administered as single dose via gastric gavage measured after 24 hrs by autoradiographic analysis; assay type: ADME, organism-based; set-up: dose 20 mg/kg, dosed compound name [14C]Sunitinib; settings: in vivo, po
Kidney [5] = assay: Drug concentration in female albino rat kidney assessed as radioactivity per gram of tissue at 20 mg/kg administered as single dose via gastric gavage measured after 72 hrs by autoradiographic analysis; assay type: ADME, organism-based; set-up: dose 20 mg/kg, dosed compound name [14C]Sunitinib; settings: in vivo, po; in short: as §1
[6] = Drug concentration in male albino rat testis assessed as radioactivity per gram of tissue at 20 mg/kg administered as single dose via gastric gavage measured after 168 hrs by autoradiographic analysis; assay type: ADME, organism-based; set-up: dose 20 mg/kg, dosed compound name [14C]Sunitinib; settings: in vivo, po
[7] = Drug concentration in male albino rat testis assessed as radioactivity per gram of tissue at 20 mg/kg administered as single dose via gastric gavage measured after 24 hrs by autoradiographic analysis; assay type: ADME, organism-based; set-up: dose 20 mg/kg, dosed compound name [14C]Sunitinib; settings: in vivo, po
Thymus [8] = assay: Drug concentration in male albino rat thymus assessed as radioactivity per gram of tissue at 20 mg/kg administered as single dose via gastric gavage measured after 6 hrs by autoradiographic analysis; assay type: ADME, organism-based; set-up: dose 20 mg/kg, dosed compound name [14C]Sunitinib; settings: in vivo, po
[9] = Drug recovery in feces of human at 50 mg, po administered as single dose during 0 to 504 hrs by liquid scintillation counting; assay type: ADME, organism-based; set-up: dosed compound name [14C]Sunitinib; settings: in vivo
Spinal cord [10] = assay: Drug concentration in male Lister Hooded pigmented rat spinal cord assessed as radioactivity per gram of tissue at 20 mg/kg administered as single dose via gastric gavage measured after 168 hrs by autoradiographic analysis; assay type: ADME, organism-based; set-up: dose 20 mg/kg, dosed compound name [14C]Sunitinib; settings: in vivo, po
Spinal cord [11] = assay: Drug concentration in female albino rat spinal cord assessed as radioactivity per gram of tissue at 20 mg/kg administered as single dose via gastric gavage measured after 6 hrs by autoradiographic analysis; assay type: ADME, organism-based; set-up: dose 20 mg/kg, dosed compound name [14C]Sunitinib; settings: in vivo, po
Rattus norvegicus [12] = assay: Cmax as total radioactivity in female Sprague-Dawley rat plasma at 15 mg/kg, po administered as single dose by LC/MS/MS analysis; assay type: ADME, organism-based; set-up: dose 15 mg/kg, dosed compound name [14C]Sunitinib, route oral; settings: in vivo
In short: (§3)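 Single dose of [14C]sunitinib L-malate as free base, 50 µCi/kg. IV dose was 5 mg/kg by tail vein in 5 females. Oral dose was 15 mg/kg by gavage in 3 females and 3 males. Total radioactivity was by scintillation counting. […] Cmax was read from raw data, t½ by log-linear regression, AUC by linear trapezoidal rule.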

[13] = Drug concentration in female albino rat uterus assessed as radioactivity per gram of tissue at 20 mg/kg administered as single dose via gastric gavage measured after 24 hrs by autoradiographic analysis; assay type: ADME, organism-based; set-up: dose 20 mg/kg, dosed compound name [14C]Sunitinib; settings: in vivo, po
[14] = Drug concentration in male albino rat uveal tract assessed as radioactivity per gram of tissue at 20 mg/kg administered as single dose via gastric gavage measured after 6 hrs by autoradiographic analysis; assay type: ADME, organism-based; set-up: dose 20 mg/kg, dosed compound name [14C]Sunitinib; settings: in vivo, po
Large intestine [15] = assay: Drug concentration in male albino rat large intestine assessed as radioactivity per gram of tissue at 20 mg/kg administered as single dose via gastric gavage measured after 6 hrs by autoradiographic analysis; assay type: ADME, organism-based; set-up: dose 20 mg/kg, dosed compound name [14C]Sunitinib; settings: in vivo, po
Rattus norvegicus [16] = assay: Apparent terminal half life as total radioactivity in female Sprague-Dawley rat plasma at 15 mg/kg, po administered as single dose by LC/MS/MS analysis; assay type: ADME, organism-based; set-up: dose 15 mg/kg, dosed compound name [14C]Sunitinib, route oral; settings: in vivo; in short: as §3
Thymus [17] = assay: Drug concentration in male albino rat thymus assessed as radioactivity per gram of tissue at 20 mg/kg administered as single dose via gastric gavage measured after 24 hrs by autoradiographic analysis; assay type: ADME, organism-based; set-up: dose 20 mg/kg, dosed compound name [14C]Sunitinib; settings: in vivo, po
[18] = Drug concentration in male albino rat testis assessed as radioactivity per gram of tissue at 20 mg/kg administered as single dose via gastric gavage measured after 6 hrs by autoradiographic analysis; assay type: ADME, organism-based; set-up: dose 20 mg/kg, dosed compound name [14C]Sunitinib; settings: in vivo, po
[19] = Drug concentration in male albino rat thyroid gland assessed as radioactivity per gram of tissue at 20 mg/kg administered as single dose via gastric gavage measured after 6 hrs by autoradiographic analysis; assay type: ADME, organism-based; set-up: dose 20 mg/kg, dosed compound name [14C]Sunitinib; settings: in vivo, po
Large intestine [20] = assay: Drug concentration in male albino rat large intestine assessed as radioactivity per gram of tissue at 20 mg/kg administered as single dose via gastric gavage measured after 24 hrs by autoradiographic analysis; assay type: ADME, organism-based; set-up: dose 20 mg/kg, dosed compound name [14C]Sunitinib; settings: in vivo, po
[21] = Drug concentration in male albino rat bladder assessed as radioactivity per gram of tissue at 20 mg/kg administered as single dose via gastric gavage measured after 3 hrs by autoradiographic analysis; assay type: ADME, organism-based, Urinary bladder; set-up: dose 20 mg/kg, dosed compound name [14C]Sunitinib; settings: in vivo, po
Blood [22] = assay: Drug concentration in male Lister Hooded pigmented rat blood assessed as radioactivity per gram of tissue at 20 mg/kg administered as single dose via gastric gavage measured after 24 hrs by autoradiographic analysis; assay type: ADME, organism-based; set-up: dose 20 mg/kg, dosed compound name [14C]Sunitinib; settings: in vivo, po
[23] = Drug concentration in female Lister Hooded pigmented rat eye assessed as radioactivity per gram of tissue at 20 mg/kg administered as single dose via gastric gavage measured after 336 hrs by autoradiographic analysis; assay type: ADME, organism-based; set-up: dose 20 mg/kg, dosed compound name [14C]Sunitinib; settings: in vivo, po; in short: as §2
Blood [24] = assay: Drug concentration in male Lister Hooded pigmented rat blood assessed as radioactivity per gram of tissue at 20 mg/kg administered as single dose via gastric gavage measured after 168 hrs by autoradiographic analysis; assay type: ADME, organism-based; set-up: dose 20 mg/kg, dosed compound name [14C]Sunitinib; settings: in vivo, po

- Radiolabel recovery (Zone of skin): 0.17 ugequiv
- Radiolabel recovery (Ovary): 11.63 ugequiv
- Radiolabel recovery (Kidney [1]): 9.43 ugequiv
- Radiolabel recovery [2]: 10.64 ugequiv
- Radiolabel recovery [3]: 0.73 ugequiv
- Radiolabel recovery [4]: 13.66 ugequiv
- Radiolabel recovery (Kidney [5]): 0.39 ugequiv
- Radiolabel recovery [6]: 0.3 ugequiv
- Radiolabel recovery [7]: 2.8 ugequiv
- Radiolabel recovery (Thymus [8]): 6.43 ugequiv
- Radiolabel recovery [9]: 61%
- Radiolabel recovery (Spinal cord [10]): 0.06 ugequiv
- Radiolabel recovery (Spinal cord [11]): 0.35 ugequiv
- Cmax (Rattus norvegicus [12]): 2926 ngequiv/ml
- Radiolabel recovery [13]: 0.96 ugequiv
- Radiolabel recovery [14]: 5.08 ugequiv
- Radiolabel recovery (Large intestine [15]): 5.38 ugequiv
- t1/2 lambda z (Rattus norvegicus [16]): 9 h
- Radiolabel recovery (Thymus [17]): 0.58 ugequiv
- Radiolabel recovery [18]: 0.9 ugequiv
- Radiolabel recovery [19]: 18.76 ugequiv
- Radiolabel recovery (Large intestine [20]): 1.5 ugequiv
- Radiolabel recovery [21]: 3.22 ugequiv
- Radiolabel recovery (Blood [22]): 0.16 ugequiv
- Radiolabel recovery [23]: 56.9 ugequiv
- Radiolabel recovery (Blood [24]): 0.06 ugequiv
SMILES: CCN(CC)CCNC(=O)c1c(C)[nH]c(/[14CH]=C2\C(=O)Nc3ccc(F)cc32)c1C.O=C(O)C[C@H](O)C(=O)O
